Bioassay records from PubChem BioAssay.
CHOP inh – inhibitors of CHOP promoter induction, primary screen, cell-based, unfolded protein response, luciferase reporter; inhibition, % at 10 µM; CHO-K1 CHOP-promoter luciferase, tunicamycin-induced, 15-18 h; actives 3.8% (n = 220,000);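 active = compounds that reduced the stress-induced luciferase reporter signal by more than about 70% of percent inhibition, limit read from the data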
Hep lipid drop – inhibitors of hepatocyte lipid droplet formation, primary screen, imaging, high-throughput imaging, BODIPY stain; inhibition, % at 6.5 µM; AML12 mouse hepatocytes, oleate lipid droplets; actives 0.4% (n = 240,000);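 active = lipid droplet intensity inhibited by at least 50%, with more than 500 cells counted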
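Assay system: AML12 mouse liver cells | Compound: 6.5 µM single-point dosing | Schedule: Overnight exposure | Technique: Fluorescence imaging, 20x objective, two fields per well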
ANO1 block – TMEM16A chloride channel inhibitors, primary screen, cell-based, HTS. Anoctamin-1 (Mus musculus), Q8BHY3. HEK293 TMEM16A/YFP iodide influx fluorescence, ionomycin. normalized B-score (activity score, 25-100; higher = stronger inhibition) at 10 µM. actives 1.2% (n = 310,000);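 active = ratio plate-corrected score three or more library SD toward inhibition, starting fluorescence score within five deviations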;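 note: score derived from kinetic fluorescence span divided by baseline fluorescence per well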
Target sequence (Q8BHY3 whole entry, looked up): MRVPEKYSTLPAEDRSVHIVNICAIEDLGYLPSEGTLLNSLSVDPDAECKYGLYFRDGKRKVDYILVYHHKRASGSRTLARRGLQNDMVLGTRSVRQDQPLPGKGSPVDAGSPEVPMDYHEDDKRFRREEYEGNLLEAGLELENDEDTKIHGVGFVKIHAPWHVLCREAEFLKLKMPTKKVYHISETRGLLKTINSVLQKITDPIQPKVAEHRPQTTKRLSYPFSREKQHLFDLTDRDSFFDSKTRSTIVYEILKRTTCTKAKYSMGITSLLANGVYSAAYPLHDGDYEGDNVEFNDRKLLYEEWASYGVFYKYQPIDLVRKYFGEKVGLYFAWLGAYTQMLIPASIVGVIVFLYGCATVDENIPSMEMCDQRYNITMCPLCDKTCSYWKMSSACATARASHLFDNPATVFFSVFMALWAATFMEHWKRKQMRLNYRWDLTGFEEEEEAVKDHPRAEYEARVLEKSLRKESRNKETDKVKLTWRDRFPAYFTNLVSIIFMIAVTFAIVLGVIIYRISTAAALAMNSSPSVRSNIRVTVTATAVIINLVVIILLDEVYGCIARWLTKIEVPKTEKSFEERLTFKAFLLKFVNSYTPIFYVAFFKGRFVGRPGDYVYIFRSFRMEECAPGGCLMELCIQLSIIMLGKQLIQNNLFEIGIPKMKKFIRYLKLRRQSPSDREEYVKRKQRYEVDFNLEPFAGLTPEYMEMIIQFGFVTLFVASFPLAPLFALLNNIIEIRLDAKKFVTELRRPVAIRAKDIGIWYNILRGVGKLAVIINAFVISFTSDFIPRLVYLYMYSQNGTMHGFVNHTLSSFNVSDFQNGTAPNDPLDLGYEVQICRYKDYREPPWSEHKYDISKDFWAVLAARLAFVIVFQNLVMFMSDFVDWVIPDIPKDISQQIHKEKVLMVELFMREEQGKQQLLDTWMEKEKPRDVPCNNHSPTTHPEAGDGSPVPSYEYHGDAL
XBP1 UPR activ – activators of adaptive XBP1 UPR arm, primary screen, cell-based, CHO-XBP1 luciferase reporter, luminescence, uHTS. actives 0.33% (n = 330,000). IRE1-XBP1 UPR activation; percent of tunicamycin response, DMSO as zero. activation, % at 20 µM. AID 463104, 2010;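 active = versus positive control, 20 µM dose yields 30% or more activation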
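Material: CHO cell line with stable XBP1 luciferase reporter; schedule: 16-18 h cell attachment at 37 °C, then 6 h compound exposure; signal: glow luminescence from Steady-Glo reagent; medium: serum-containing F12 medium, 10% FBS; benchmarks: tunicamycin 10 µg/mL and vehicle-only wells; read-out: percent activation relative to tunicamycin reference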
UPR CHOP act – activators of apoptotic CHOP UPR arm, primary screen, cell-based, CHO-CHOP luciferase reporter, luminescence, uHTS | actives 0.34% (n = 330,000) | AID 449763, 2010 | UPR activation; percent of tunicamycin response over DMSO baseline | activation, % at 10 µM;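 active = at 10 µM dose, activation of 40% or more, normalized to positive control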
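measured by = luciferase luminescence | assay system = CHO-CHOP cells, stable luciferase reporter of PERK-eIF2a-CHOP signalling | amount = 500 reporter cells seeded per well | timing = 6 h compound exposure at 37 °C after overnight seeding | controls = positive tunicamycin 10 µg/mL, negative DMSO alone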
ANO1 activ – TMEM16A chloride channel activators or potentiators, primary screen, cell-based, HTS. HEK293 TMEM16A/YFP-H148Q/I152L, iodide quench fluorescence; hits give low values. B-score at 10 µM. actives 0.3% (n = 340,000). AID 623877, 2012;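 active = fluorescence-ratio B-score plate-corrected deviation score at least 3 library SD below zero, with starting fluorescence score within 5 deviations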;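 note: channel opened by trigger with iodide after compound preincubation; score built on the fluorescence ratio of max minus min over baseline; more negative score means more quench and so TMEM16A activation or potentiation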
CHOP UPR conf – activators of apoptotic CHOP UPR arm, confirmation, cell-based, CHO-CHOP luciferase reporter, single concentration | shares compounds with UPR CHOP act | CHO-CHOP cells, CHOP-luciferase reporter luminescence; percent of tunicamycin response, DMSO as zero | activation, % at 10 µM | actives 64% (n = 1,000) | AID 463112, 2010; in the data active = activation above about 33%
UPR XBP1 confirm – IRE1-XBP1 UPR arm activators, confirmation, cell-based, CHO-XBP1 luciferase reporter, luminescence, single concentration; shares compounds with XBP1 UPR activ; activation, % at 20 µM; actives 63% (n = 1,000); AID 485299, 2010;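 active = reporter signal at least 30% of the positive control's activation in two or more of four replicate wells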
Large screens that a line does not name were inactive (follow-up assays come after a bar, where shown). The list is not random: actives were taken first. Their share in the collection is about 4.2%.

O=C(O)CSc1nnc(-c2cccc(S(=O)(=O)N3CCOCC3)c2)n1-c1ccc(F)cc1	none (no result: CHOP inh, Hep lipid drop, ANO1 block)
COc1ccc2[nH]c3c(N4CC(C)OC(C)C4)ncnc3c2c1 (stereo not given)	none (no result: ANO1 activ)
Oc1cccc(/C=N/N(Cc2ccccc2)c2ccccc2)c1	none
Cc1nn(Cc2c(Cl)cccc2Cl)c(C)c1NC(=O)c1sc2ccccc2c1Cl	XBP1 UPR activ 65, UPR CHOP act 49 | CHOP UPR conf 40 | UPR XBP1 confirm 67
O=C(CSc1nc2c(cnn2-c2ccccc2)c(=O)[nH]1)N1CCOCC1	none (no result: Hep lipid drop)
CC(=O)N(C)c1ccc(NC(=O)N2CCOCC2)cc1	none (no result: CHOP inh)
CC(C)(CC(=O)O)CC(=O)N1CCN(c2nc3ccc(Cl)cc3s2)CC1	none (no result: CHOP inh, Hep lipid drop)
COc1cc(NC(=O)c2ccc(C)cc2C)ccc1NC(=O)c1cc2ccccc2o1	XBP1 UPR activ 148, UPR CHOP act 56 (no result: CHOP inh) | CHOP UPR conf inactive | UPR XBP1 confirm 72
FC(F)(F)c1nnc2c(Sc3ccc(Cl)cc3)nc3ccccc3n12	CHOP inh 71, XBP1 UPR activ 59, UPR CHOP act 84 (no result: Hep lipid drop) | CHOP UPR conf 127 | UPR XBP1 confirm 55
Oc1ccc(CN2CCC(Cc3ccccc3)CC2)c2cccnc12	XBP1 UPR activ 39, UPR CHOP act 385 (no result: ANO1 block, ANO1 activ) | CHOP UPR conf 254 | UPR XBP1 confirm 31
CC(NC(=O)CCC(=O)c1ccc(F)cc1)C1CC2CCC1C2 (stereo not given)	none
CC1=C(/C=C/C(C)=C/C=C/C(C)=C/C(=O)Nc2ccc(O)cc2)C(C)(C)CCC1	XBP1 UPR activ 54, UPR CHOP act 93 (no result: Hep lipid drop, ANO1 block) | CHOP UPR conf 131 | UPR XBP1 confirm 55
Cc1ccc(OCCNC(=O)CNC(=O)c2ccc(C)cc2)cc1	none (no result: CHOP inh)
CN1CC(c2ccccn2)C2(SC(=S)N(Cc3ccccc3)C2=O)C12C(=O)Nc1ccccc12 (stereo not given)	none (no result: Hep lipid drop)
COc1cc(C(=O)Oc2ccc3c(c2)OCC3=O)cc(OC)c1OC	XBP1 UPR activ 43, UPR CHOP act 46 (no result: Hep lipid drop) | CHOP UPR conf inactive | UPR XBP1 confirm inactive
COc1ccc(CC(=O)N[C@@H]2c3cc(OC)c(OC)cc3C[C@H]2O)cc1	none (no result: CHOP inh, Hep lipid drop, ANO1 block, ANO1 activ)
CC(=O)Nc1nnc(-c2ccc3c(c2)CCCC3)o1	none (no result: Hep lipid drop)
Cc1cc2cc(C(c3nnnn3C3CCCC3)N(Cc3cccnc3)Cc3ccco3)c(=O)[nH]c2cc1C (stereo not given)	none
COc1cccc(C(=O)OCC(=O)NCC2CCCO2)c1 (stereo not given)	none (no result: CHOP inh, Hep lipid drop, ANO1 block)
CCc1ccc2[nH]c(=O)c(CN(Cc3ccc(F)cc3)C(c3nnnn3CCN3CCOCC3)C(C)C)cc2c1 (stereo not given)	XBP1 UPR activ 38, UPR CHOP act 55 | CHOP UPR conf inactive | UPR XBP1 confirm inactive
Cc1cc(C)nc(SC2=CS(=O)(=O)c3ccccc32)n1	none
Cc1cccc(N(CC(=O)N/N=C/c2ccc(C(=O)O)cc2)S(=O)(=O)c2ccccc2)c1C	none (no result: CHOP inh, Hep lipid drop)
CCOC(=O)c1ccc(N(C(=O)CNC(=O)c2ccco2)C(C(=O)NCC2CCCO2)c2ccc(OC)c(OC)c2)cc1 (stereo not given)	none (no result: CHOP inh)
Cc1ccc(-c2nc(N/N=C/c3cccc([N+](=O)[O-])c3)c3ccccc3n2)cc1	CHOP inh 81, XBP1 UPR activ 194, UPR CHOP act 165 | CHOP UPR conf 89 | UPR XBP1 confirm 223
O=C1c2ccccc2-n2c1nc1ccccc1c2=O	XBP1 UPR activ 34, UPR CHOP act 77 | CHOP UPR conf inactive | UPR XBP1 confirm inactive
CCOC(=O)/C=c1\s/c(=C\c2ccc3cc(OC)ccc3c2)c(=O)n1CC(=O)NCC1CCCO1 (stereo not given)	XBP1 UPR activ 371, UPR CHOP act 86 (no result: Hep lipid drop) | CHOP UPR conf 131 | UPR XBP1 confirm 580
O=c1/c(=C/c2ccc(O)cc2)sc2nc3cc(Br)cnc3n12	XBP1 UPR activ 79, UPR CHOP act 63 (no result: ANO1 activ) | CHOP UPR conf inactive | UPR XBP1 confirm inactive
O=C(N/N=C/c1ccc(O)c(O)c1)c1ccc(CSc2cccc3cccnc23)cc1	XBP1 UPR activ 51, UPR CHOP act 106 | CHOP UPR conf inactive | UPR XBP1 confirm 54
O=C(CC1CCCCC1)Nc1ncn[nH]1	none (no result: Hep lipid drop)
Cc1ccc(C(C)C)c(OCc2ccc(C(=O)N/N=C/c3ccc(O)c(O)c3)cc2)c1	CHOP inh 84, XBP1 UPR activ 86, UPR CHOP act 102 | CHOP UPR conf 57 | UPR XBP1 confirm 54
Cc1cc(C)c2c(c1)/C(=c1/sc3n(c1=O)CN(c1ccccc1)CN=3)C(=O)N2	CHOP inh 81, XBP1 UPR activ 190, UPR CHOP act 102 | CHOP UPR conf 83 | UPR XBP1 confirm 168
Cc1[nH]c2ccccc2c1CN1CCC(Cc2ccccc2)CC1	XBP1 UPR activ 33, UPR CHOP act 46 | CHOP UPR conf 47 | UPR XBP1 confirm inactive
Cc1ccc(NC(=O)COc2cccc(C)c2C)cc1S(=O)(=O)N1CCCCCC1	none (no result: CHOP inh, Hep lipid drop)
Cn1c(=O)c2c(SCC(=O)Nc3cccc(F)c3)nc(-c3ccco3)nc2n(C)c1=O	XBP1 UPR activ 481, UPR CHOP act 158 (no result: CHOP inh) | CHOP UPR conf inactive | UPR XBP1 confirm inactive
COc1ccc(/C=C/c2nc3cc(-c4ccccc4)ccc3o2)cc1O	XBP1 UPR activ 39, UPR CHOP act 45 | CHOP UPR conf 50 | UPR XBP1 confirm 29
Cc1cc(NC(=O)c2cc(-c3ccccn3)nc3ccc(Br)cc23)no1	XBP1 UPR activ 34, UPR CHOP act 58 (no result: CHOP inh) | CHOP UPR conf 61 | UPR XBP1 confirm 33
COc1ccc(-n2c(C)cc(C(=O)CCl)c2C)cc1	XBP1 UPR activ 42, UPR CHOP act 564 | CHOP UPR conf 417 | UPR XBP1 confirm 31
CCCCN(C(=O)CSCC(=O)Nc1ccc(OC)cc1)c1c(N)n(Cc2ccccc2)c(=O)[nH]c1=O	none (no result: CHOP inh, Hep lipid drop)
O=C(Cc1c[nH]c2ccccc12)N1CCN(S(=O)(=O)c2ccc(Cl)cc2)CC1	none (no result: CHOP inh, Hep lipid drop, ANO1 block)
Cc1c(NC(=O)c2cccc(NC(=O)COc3ccc(C#N)cc3)c2)c(=O)n(-c2ccccc2)n1C	none (no result: CHOP inh, Hep lipid drop, ANO1 block)
